Assay results gathered from unrelated publications.
Protocols differ between the studies behind these lines.
EGFR L861Q: Epidermal growth factor receptor (EGFR, Homo sapiens, UniProt P00533, L861Q)
EGFR: Epidermal growth factor receptor (EGFR, Homo sapiens, UniProt P00533)
EGFR T790M: Epidermal growth factor receptor (EGFR, Homo sapiens, UniProt P00533, T790M)
EGFR del752-759: Epidermal growth factor receptor (EGFR, Homo sapiens, UniProt P00533, del752-759)
EGFR L858R/T790M: Epidermal growth factor receptor (EGFR, Homo sapiens, UniProt P00533, L858R/T790M)

With `N[C@H]1CCN(c2nccc(-c3cnn4ncccc34)n2)C1` the remaining binding was 81% (EGFR L861Q; binding; 1 µM).
`CCN(CC)CCNC(=O)c1c(C)[nH]c(/C=C2\C(=O)Nc3ccc(Cl)cc32)c1C` has a remaining signal of 97% (EGFR; cell-free assay; 0.5 µM).
The kon of `CC(C)[C@@H]1NC(=O)[C@H](CCCNC(=N)N)NC(=O)[C@H](Cc2ccc(O)cc2)NC(=O)[C@H](C(C)C)NC(=O)[C@H](C(C)C)NC(=O)[C@H](CCCNC(=N)N)NC(=O)[C@H](CC(=O)O)NC(=O)[C@H](CC(=O)O)NC(=O)CCNC(=O)[C@H](Cc2ccc(O)cc2)NC(=O)[C@H](Cc2ccc(O)cc2)NC(=O)[C@H](Cc2ccccc2)NC(=O)[C@@H](Cc2ccc(O)cc2)NC(=O)CSC[C@@H](C(=O)NCC(N)=O)NC(=O)[C@H](C)NC1=O` is reported as 192000 M⁻¹ s⁻¹ (EGFR; binding, SPR).
For `CC(C)(O)[C@H]1CC[C@H](Nc2ccc3ncc(-c4cccc(C(F)(F)F)c4)n3n2)CC1`, the remaining activity was 80% (EGFR; enzyme activity, inhibitor; 1 µM).
For `Cc1cc(NC(=O)c2cccc3cc(-c4cccc5[nH]nc(N)c45)ccc23)ccc1F`, the activity vs control was 112% (Epidermal growth factor receptor (EGFR, Homo sapiens, UniProt P00533, L858R); enzyme activity, inhibitor; 0.1 µM).
The remaining activity of `Cc1cnc(NC2CCOCC2)nc1-n1cnc(C(=O)NC(CN)c2cc(F)cc(Cl)c2)c1` (centres unmarked) is reported as 108% (EGFR L861Q; enzyme activity, inhibitor, radiometric; 1 µM).
`CN(CCCC(F)(F)F)c1nccc(-c2cnn3ncccc23)n1` gave a remaining binding of 86% (EGFR; binding; 1 µM).
`O=C(NCCCN1CCOCC1)c1ccc(Nc2nccc(-c3cc4ccccc4s3)n2)cc1` gave a remaining binding of 90% (EGFR T790M; binding, competition with immobilised ligand; 1 µM).
The remaining binding of `CCC(=O)N[C@@H]1CC[C@H](C(=O)N(C)c2ccc(-c3nc4ccccc4o3)cc2)C1` is reported as 88% (EGFR del752-759; cell-free assay, competition with immobilised ligand; 1 µM).
The remaining binding of `Cc1cnn2ncc(-c3ccnc(N(C)C)n3)c2c1` is reported as 70% (EGFR L861Q; binding; 1 µM).
`O=C(Nc1cccnn1)N1CCC(=Cc2cccc(Oc3ccc(C(F)(F)F)cn3)c2)CC1` has a remaining binding of 99% (EGFR L858R/T790M; cell-free assay, competition with immobilised ligand; 1 µM).
`COc1ccnn2ncc(-c3ccnc(N(C)C)n3)c12` gave a remaining binding of 93% (EGFR L858R/T790M; binding; 1 µM).
`FC(F)(F)c1ccc2c(c1)nc(-c1cccnc1)n2C1CC1` gave a remaining binding of 100% (Epidermal growth factor receptor (EGFR, Homo sapiens, UniProt P00533, del747-752/P753S); cell-free assay, competition with immobilised ligand; 1 µM).
`CCC(=O)Nc1cc(Nc2nc(N3CCc4sccc4C3)c3cccnc3n2)c(OC)cc1N1CCN(CC)CC1` has an inhibition of 19.2% (EGFR L858R/T790M; enzyme activity, inhibitor, ELISA; 0.1 µM).
`CO[C@@H](C)c1c(Nc2ccc([C@@H](N(C)C(=O)C3CCS(=O)(=O)CC3)C(F)(F)F)cc2)cnc2cc(Cl)nn12` has a remaining binding of 100% (EGFR T790M; cell-free assay, competition with immobilised ligand; 1 µM).
`COc1cc2ncnc(Nc3ccc(Oc4ccccc4)cc3C)c2cc1OC` has an inhibition of 89% (EGFR; enzyme activity, inhibitor; 1 µM).
`Cc1cc(NC(=O)c2cccc(S(F)(F)(F)(F)F)c2)cc(-n2ccn3nc(-c4cccnc4)cc23)c1` gave a remaining binding of 100% (Epidermal growth factor receptor (EGFR, Homo sapiens, UniProt P00533, G719S); cell-free assay, competition with immobilised ligand; 1 µM).
With `Cc1ccc(C(=O)Nc2ccc(CN3CCN(C)CC3)c(C(F)(F)F)c2)cc1C#Cc1cnc2cccnn12` the remaining signal was 88% (Epidermal growth factor receptor (EGFR, Homo sapiens, UniProt P00533, G719C); cell-free assay; 23.5 nM).
The remaining binding of `O=C(Nc1ccc(Oc2ccc(F)cc2)cc1)N1CCc2ncccc2[C@H]1c1ccc(F)cc1` is reported as 80% (EGFR del752-759; cell-free assay, competition with immobilised ligand; 1 µM).
With `Cc1ccc(C(=O)NCc2ccsc2)cc1C#Cc1cn(C(C)C)c2ncnc(N)c12` the activity vs control was 86% (EGFR; enzyme activity, inhibitor; 1 µM).
